The source made the active and inactive calls. The calls are words filed in the database; no cut-off is given here.
Legend:
[1] = molecular target: T1, M-phase inducer phosphatase 2 (Homo sapiens, UniProt P30305); experiment: Inhibition of CDC25B (unknown origin)
T1 sequence (P30305 whole entry): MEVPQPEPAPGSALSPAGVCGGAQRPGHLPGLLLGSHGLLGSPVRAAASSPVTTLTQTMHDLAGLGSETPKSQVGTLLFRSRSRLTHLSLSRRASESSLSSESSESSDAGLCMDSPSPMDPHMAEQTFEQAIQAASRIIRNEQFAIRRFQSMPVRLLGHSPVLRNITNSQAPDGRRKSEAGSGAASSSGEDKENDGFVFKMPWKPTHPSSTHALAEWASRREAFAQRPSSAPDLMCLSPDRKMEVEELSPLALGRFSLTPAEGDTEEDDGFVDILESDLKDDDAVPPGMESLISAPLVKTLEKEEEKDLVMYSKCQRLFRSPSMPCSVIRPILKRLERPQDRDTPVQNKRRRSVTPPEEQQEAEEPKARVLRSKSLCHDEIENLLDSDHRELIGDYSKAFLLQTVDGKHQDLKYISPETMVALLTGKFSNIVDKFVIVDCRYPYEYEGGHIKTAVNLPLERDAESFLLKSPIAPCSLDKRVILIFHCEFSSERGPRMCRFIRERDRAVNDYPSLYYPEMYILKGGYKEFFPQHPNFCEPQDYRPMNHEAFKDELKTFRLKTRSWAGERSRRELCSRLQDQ

[2] = molecular target: T2, Tyrosine-protein phosphatase non-receptor type 1 (Rattus norvegicus) (UniProt P20417); experiment: Inhibition of PTP1B in rat L6 cells assessed as insulin-stimulated 2-deoxy-[3H]-deoxy-glucose uptake at 20 uM preincubated for 2 hrs followed by insulin challenge for 30 mins; format: cell-based
T2 sequence (whole entry): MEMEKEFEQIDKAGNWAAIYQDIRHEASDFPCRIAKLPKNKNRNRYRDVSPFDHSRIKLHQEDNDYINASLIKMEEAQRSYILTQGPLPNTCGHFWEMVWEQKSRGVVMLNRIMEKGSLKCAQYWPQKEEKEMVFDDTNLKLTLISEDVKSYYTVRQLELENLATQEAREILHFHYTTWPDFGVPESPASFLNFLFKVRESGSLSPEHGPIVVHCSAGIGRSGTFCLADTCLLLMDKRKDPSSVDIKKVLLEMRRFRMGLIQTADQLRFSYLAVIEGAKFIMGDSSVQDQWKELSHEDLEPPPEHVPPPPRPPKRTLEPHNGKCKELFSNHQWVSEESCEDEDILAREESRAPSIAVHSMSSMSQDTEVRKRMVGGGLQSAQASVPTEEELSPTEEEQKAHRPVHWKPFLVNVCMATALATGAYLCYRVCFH
Procedure, shortened: (§1)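 Differentiated L6 myotubes were serum-starved 2 h, treated with compound, then stimulated with 10 nM insulin for 30 min. Cells were washed in HEPES-buffered saline, pH 7.4, and incubated 15 min with 2-deoxy-[3H]-glucose. After ice-cold PBS washes they were lysed in 0.1% Triton X-100 and radioactivity was counted. Data are averages of at least three independent replicates.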

[3] = molecular target: T2, Tyrosine-protein phosphatase non-receptor type 1 (Rattus norvegicus); experiment: Inhibition of PTP1B in rat L6 cells assessed as insulin-stimulated 2-deoxy-[3H]-deoxy-glucose uptake preincubated for 2 hrs followed by insulin challenge for 30 mins; format: cell-based; procedure, shortened: as §1
[4] = molecular target: T2, Tyrosine-protein phosphatase non-receptor type 1 (Rattus norvegicus); experiment: Inhibition of PTP1B in rat L6 cells assessed as insulin-induced Akt phosphorylation at 20 uM preincubated for 2 hrs followed by insulin challenge for 10 mins by Western blotting analysis in presence of wortmannin; format: cell-based
Procedure, shortened: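 Differentiated L6 myotubes were pretreated with 250 nM wortmannin to block PI3K. They then received 20 μM compound for 2 h and were stimulated with or without 10 nM insulin. Akt phosphorylation was read by immunoblot of lysates with anti-phospho-Akt (Ser473).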

[5] = molecular target: T2, Tyrosine-protein phosphatase non-receptor type 1 (Rattus norvegicus); experiment: Inhibition of PTP1B in rat L6 cells assessed as insulin-induced Akt phosphorylation at 5 to 10 uM preincubated for 2 hrs followed by insulin challenge for 10 mins by Western blotting analysis; format: cell-based
Procedure, shortened: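 Rat L6 myoblasts were differentiated in DMEM with 2% FBS and used as myotubes 5–7 days later. They were serum-starved 2 h, treated with compound 2 h (0.2% DMSO vehicle), then given 10 nM insulin for 10 min. Lysates were run on 8% SDS-PAGE and immunoblotted for phospho-Akt (Ser473), with β-actin as loading control.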

## O=C(CCc1c[nH]c2ccccc12)N[C@@H](Cc1ccc(OCc2ccccc2)cc1)c1nc(C(=O)Nc2cc(F)ccc2C(=O)O)c(-c2ccccc2)s1
[1]
  IC50: 1.62 µM
[2]
  inhibition: 86%
[3]
  inhibition: Dose-dependent effect
[4]
  inhibition: inactive
[5]
  inhibition: Active

From ChEMBL document CHEMBL2434820, “Design, synthesis, and biological evaluation of novel 2-ethyl-5-phenylthiazole-4-carboxamide derivatives as protein tyrosine phosphatase 1B inhibitors with improved cellular efficacy” (Eur J Med Chem, 2013)
